Measured values published in paper PMC3759818 (Pharmaceutical research, 2009).
Where “and” joins values, the source holds several entries; their conditions need not be identical. Equal entries are not always repeated. Entries after “also recorded” stand apart in the source; their conditions may differ.

Tests used:
[1] = Pancreas pharmacokinetics in mice after single intragastric dose; assay type: in vivo
Method in brief: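 Female ICR-SCID mice, 7–8 weeks old, 18 per compound, got a single 250 mg/kg dose in sesame oil by intragastric intubation. Two mice were killed at 0, 1, 2, 4, 6, 8, 12, 16 and 24 h. Pancreas was PBS-washed, blotted, weighed, frozen at −80°C, then homogenized in 5 volumes ice-cold 0.9% saline. Homogenate was ethyl acetate-extracted with zileuton internal standard and assayed by LC-MS/MS. Values are means of two mice.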

[2] = system: MIAPaCa-2 cells; assay: PGE2 immunoassay in conditioned medium of MIAPaCa-2 cells; assay type: cell-based, human; details: 1 or 4 μM, 24 h, vs untreated control
[3] = DPPH radical scavenging assay; assay type: biochemical; details: read-out: IC50, DPPH radical scavenging; data not shown
[4] = system: NF-κB; assay type: cell-based, human; details: MIAPaCa-2 cells, EMSA
[5] = system: COX-2 positive BxPC-3 pancreatic cancer cells; details: BxPC-3 cells, MTT assay; cited from earlier work
[6] = Water solubility; assay type: physicochemical; details: data not shown
[7] = Serum pharmacokinetics in mice after single intragastric dose; assay type: in vivo
Method in brief: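 Female ICR-SCID mice, 7–8 weeks old, 18 per compound, got a single oral 250 mg/kg dose in sesame oil by intragastric tube. Two mice were killed at 0–24 h (nine time points). Cardiac blood was clotted and serum stored at −80°C, then ethyl acetate-extracted with zileuton internal standard and assayed by LC-MS/MS. Cmax was read from the curve. AUClast used linear (rising) and log (falling) trapezoids in non-compartmental analysis. Values are means of two mice.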

[8] = system: BxPC-3 cells; assay: PGE2 immunoassay in conditioned medium of BxPC-3 cells; assay type: cell-based, human; details: 1 or 4 μM, 24 h, vs untreated control
[9] = serum, oral 1 g/kg body weight, mouse; cited from earlier work
[10] = pancreas, single intragastric 250 mg/kg, mice, mean from two mice
[11] = single intragastric 250 mg/kg, mice, mean from two mice
[12] = female, ICR-SCID, mouse, pancreas, po, 250 mg/kg
[13] = female, ICR-SCID, mouse, po, 250 mg/kg

COc1cc(/C=C/C(=O)C(=Cc2ccc(F)c(F)c2)C(=O)/C=C/c2ccc(O)c(OC)c2)ccc1O [CDF]
Cmax in pancreas relative to serum ([1]; at 8 h, oral 250 mg/kg, mice): 44.5 fold | Cmax in pancreas relative to Curcumin ([1]; pancreas, oral 250 mg/kg, mice): 4.3 fold | AUClast (concentration) in pancreas relative to Curcumin ([1]; pancreas, oral 250 mg/kg, mice, 250 mg/kg): 10 fold and 10.6 fold | AUClast [1, 10]: 36.56 µg·h/g | Clast [1, 10]: 0.04 µg/g | Cmax [1, 10]: 9.35 µg/g | Tlast [1, 10]: 12.0 h | Tmax [1, 10]: 8.0 h | PGE2 level in conditioned medium [2]: significant decrease; also recorded: substantial reduction | IC50 [3]: 0.05 µM | NF-κB DNA-binding activity [4]: the effect was more pronounced with a low concentration of CDF | IC50, anti-proliferative activity [5]: low IC50 value | Water solubility relative to Curcumin [6]: 8.4 fold | Systemic drug level (serum AUClast) relative to Curcumin ([7]; oral 250 mg/kg, mice): 2.7 fold | AUClast [7, 11]: 1220 ng·h/mL | Clast [7, 11]: 40 ng/mL | Cmax [7, 11]: 210 ng/mL | Tlast [7, 11]: 16.0 h | Tmax [7, 11]: 8.0 h | PGE2 level in conditioned medium [8]: significant decrease; also recorded: significant reduction

COc1cc(/C=C/C(=O)CC(=O)/C=C/c2ccc(O)c(OC)c2)ccc1O [Curcumin, diferuloylmethane, reference compound]
Time of Cmax [9]: 1 h | Cmax [1, 12]: 2.15 µg/g | Tmax [1, 12]: 1 h | AUClast [1, 10]: 3.46 µg·h/g | Tlast [1, 10]: 16.0 h | PGE2 level in conditioned medium [2]: significant decrease; also recorded: substantial reduction | IC50 [3]: 35 µM | NF-κB DNA-binding activity [4]: caused down-regulation of NF-κB | Cmax [7, 13]: 220 ng/mL | Tmax [7, 13]: 1 h | Tlast [7, 11]: 8 h and 8.0 h | PGE2 level in conditioned medium [8]: such results were not found; also recorded: no significant change
